Data as given in ChEMBL document CHEMBL1154609, “Synthesis and antibacterial activity of isothiazolyl oxazolidinones and analogous 3(2H)-isothiazolones” (Eur J Med Chem, 2010).
In brackets after ≈: the same amount, converted by molar mass.

Key:
[1] = tested on: Staphylococcus aureus; assay: Antibacterial activity against Staphylococcus aureus ATCC 29737 after 18 hrs by agar dilution method; format: functional; conditions: ATCC 29737, 18 h
Procedure, shortened: (§1)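 Agar dilution on Mueller Hinton agar; inoculum about 10^6 CFU/mL applied to plates with twofold serial dilutions of compound in distilled water, 0.01 to 100 μg/mL; 37 °C, 18 h. DMSO-supplemented medium at matching dilution run as solvent control. MIC = lowest concentration giving no visible growth on the plate.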

[2] = tested on: Pseudomonas aeruginosa; assay: Antibacterial activity against Pseudomonas aeruginosa ATCC 9027 after 18 hrs by agar dilution method; conditions: ATCC 9027, 18 h
[3] = tested on: Salmonella typhimurium; assay: Antibacterial activity against Salmonella Typhimurium ATCC 1639 after 18 hrs by agar dilution method; format: functional, Salmonella enterica subsp. enterica serovar Typhimurium; conditions: Salmonella enterica, ATCC 1639, 18 h; procedure, shortened: as §1
[4] = tested on: Escherichia coli; assay: Antibacterial activity against Escherichia coli ATCC 8739 after 18 hrs by agar dilution method; format: functional; conditions: ATCC 8739, 18 h; procedure, shortened: as §1
[5] = tested on: Staphylococcus epidermidis; assay: Antibacterial activity against Staphylococcus epidermidis ATCC 12229 after 18 hrs by agar dilution method; format: functional; conditions: ATCC 12229, 18 h; procedure, shortened: as §1
[6] = Cytotoxicity against mouse NIH/3T3 cells after 24 hrs by MTT assay; format: cell-based; conditions: NIH3T3, 24 h
Procedure, shortened: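 NIH/3T3 normal mouse fibroblasts exposed to compounds for 24 h; viability read by MTT colorimetric assay.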

[7] = tested on: Staphylococcus aureus; assay: Antibacterial activity against methicillin-resistant Staphylococcus aureus isolate 1 after 18 hrs by agar dilution method; format: functional; conditions: isolate 1, 18 h
Procedure, shortened: (§2)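 Agar dilution on Mueller Hinton agar. Inoculum about 10^6 CFU/mL applied to plates holding two-fold serial dilutions of compound in distilled water, 0.01 to 100 μg/mL. Incubated 37 °C for 18 h. DMSO solvent control included. MIC taken as the lowest concentration giving no visible growth on the plate.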

[8] = tested on: Staphylococcus aureus; assay: Antibacterial activity against methicillin-resistant Staphylococcus aureus isolate 2 after 18 hrs by agar dilution method; format: functional; conditions: isolate 2, 18 h; procedure, shortened: as §2

SMILES	MIC [1] [µg/mL]	MIC [2] [µg/mL]	MIC [3] [µg/mL]	MIC [4] [µg/mL]	MIC [5] [µg/mL]	IC50 [6] [µg/mL]	MIC [7] [µg/mL]	MIC [8] [µg/mL]
CN[C@H](CC(C)C)C(=O)N[C@H]1C(=O)N[C@@H](CC(N)=O)C(=O)N[C@H]2C(=O)N[C@H]3C(=O)N[C@H](C(=O)N[C@H](C(=O)O)c4cc(O)cc(O)c4-c4cc3ccc4O)[C@H](O)c3ccc(c(Cl)c3)Oc3cc2cc(c3O[C@@H]2O[C@H](CO)[C@@H](O)[C@H](O)[C@H]2O[C@H]2C[C@](C)(N)[C@H](O)[C@H](C)O2)Oc2ccc(cc2Cl)[C@H]1O [VANCOMYCIN]	0.75 (≈ 0.518 µM)	> 100	> 100	> 100	0.75 (≈ 0.518 µM)			
O=c1ccsn1Cc1ccccc1	12.5 (≈ 65.4 µM)	12.5 (≈ 65.4 µM)	12.5 (≈ 65.4 µM)	12.5 (≈ 65.4 µM)	6 (≈ 31.4 µM)			
CC(=O)NC[C@H]1CN(c2ccc(N3CCOCC3)c(F)c2)C(=O)O1 [LINEZOLID]		> 100	> 100	> 100	0.03 (≈ 0.0889 µM)	465 (≈ 1380 µM)	2 (≈ 5.93 µM)	
CC(=O)c1ccc(N2CC(Cn3sccc3=O)OC2=O)cc1 (configuration not stated)	12.5 (≈ 39.3 µM)	100 (≈ 314 µM)	50 (≈ 157 µM)	50 (≈ 157 µM)	25 (≈ 78.5 µM)			
O=C1OC(Cn2sccc2=O)CN1c1ccc(Cl)cc1 (configuration not stated)	1.5 (≈ 4.83 µM)	25 (≈ 80.4 µM)	12.5 (≈ 40.2 µM)	12.5 (≈ 40.2 µM)	1.5 (≈ 4.83 µM)	194 (≈ 624 µM)	12.5 (≈ 40.2 µM)	12.5 (≈ 40.2 µM)
O=C1OC(Cn2sccc2=O)CN1Cc1ccccc1 (configuration not stated)	0.5 (≈ 1.72 µM)	12.5 (≈ 43.1 µM)	12.5 (≈ 43.1 µM)	12.5 (≈ 43.1 µM)	0.5 (≈ 1.72 µM)	273 (≈ 940 µM)	8 (≈ 27.6 µM)	12.5 (≈ 43.1 µM)
COc1ccc(-n2sccc2=O)cc1	10 (≈ 48.2 µM)	25 (≈ 121 µM)	12.5 (≈ 60.3 µM)	25 (≈ 121 µM)	3 (≈ 14.5 µM)			
O=c1ccsn1-c1ccc(N2CCOCC2)c(F)c1	12.5 (≈ 44.6 µM)	25 (≈ 89.2 µM)	25 (≈ 89.2 µM)	25 (≈ 89.2 µM)	10 (≈ 35.7 µM)			
O=C(O)c1cn(C2CC2)c2cc(N3CCNCC3)c(F)cc2c1=O [CIPROFLOXACIN]	0.5 (≈ 1.51 µM)	0.01 (≈ 0.0302 µM)	0.01 (≈ 0.0302 µM)		1 (≈ 3.02 µM)			
COc1ccc(N2CC(Cn3sccc3=O)OC2=O)cc1 (configuration not stated)	50 (≈ 163 µM)	100 (≈ 326 µM)	100 (≈ 326 µM)	100 (≈ 326 µM)	50 (≈ 163 µM)			
O=c1ccsn1-c1cccc(Cl)c1	10 (≈ 47.2 µM)	25 (≈ 118 µM)	25 (≈ 118 µM)	25 (≈ 118 µM)	12.5 (≈ 59.1 µM)			
Cc1ccc(-n2sccc2=O)cc1	25 (≈ 131 µM)	25 (≈ 131 µM)	25 (≈ 131 µM)	25 (≈ 131 µM)	2 (≈ 10.5 µM)			
O=C1OC(Cn2sccc2=O)CN1c1cccc(F)c1 (configuration not stated)	50 (≈ 170 µM)	100 (≈ 340 µM)	100 (≈ 340 µM)	100 (≈ 340 µM)	100 (≈ 340 µM)			
O=c1ccsn1-c1ccc(C(F)(F)F)cc1	25 (≈ 102 µM)	25 (≈ 102 µM)	25 (≈ 102 µM)	25 (≈ 102 µM)	0.25 (≈ 1.02 µM)			
O=C1OC(Cn2sccc2=O)CN1c1ccccc1 (configuration not stated)	0.75 (≈ 2.71 µM)	0.01 (≈ 0.0362 µM)	0.01 (≈ 0.0362 µM)	0.01 (≈ 0.0362 µM)	0.75 (≈ 2.71 µM)	162 (≈ 586 µM)	6 (≈ 21.7 µM)	10 (≈ 36.2 µM)
Cc1ccc(N2CC(Cn3sccc3=O)OC2=O)cc1 (configuration not stated)	25 (≈ 86.1 µM)	25 (≈ 86.1 µM)	25 (≈ 86.1 µM)	25 (≈ 86.1 µM)	25 (≈ 86.1 µM)			
CC(=O)c1ccc(-n2sc(Cl)cc2=O)cc1	12.5 (≈ 49.3 µM)	12.5 (≈ 49.3 µM)	25 (≈ 98.5 µM)	12.5 (≈ 49.3 µM)	12.5 (≈ 49.3 µM)			
O=c1cc(Cl)sn1-c1ccccc1	50 (≈ 236 µM)	1.25 (≈ 5.91 µM)	0.3 (≈ 1.42 µM)	0.6 (≈ 2.83 µM)	0.3 (≈ 1.42 µM)			
CC(=O)c1ccc(-n2sccc2=O)cc1	12.5 (≈ 57 µM)	12.5 (≈ 57 µM)	12.5 (≈ 57 µM)	12.5 (≈ 57 µM)	12.5 (≈ 57 µM)			
O=C1OC(Cn2sccc2=O)CN1c1cccc(Cl)c1 (configuration not stated)	12.5 (≈ 40.2 µM)	12.5 (≈ 40.2 µM)	12.5 (≈ 40.2 µM)	12.5 (≈ 40.2 µM)	12.5 (≈ 40.2 µM)			
O=C1OC(Cn2sccc2=O)CN1c1ccc(C(F)(F)F)cc1 (configuration not stated)	50 (≈ 145 µM)	100 (≈ 290 µM)	100 (≈ 290 µM)	100 (≈ 290 µM)	100 (≈ 290 µM)			
O=c1ccsn1-c1ccccc1	3.25 (≈ 18.3 µM)	12.5 (≈ 70.5 µM)	25 (≈ 141 µM)	12.5 (≈ 70.5 µM)	3.25 (≈ 18.3 µM)			
O=C1OC(Cn2sccc2=O)CN1c1ccc(F)cc1 (configuration not stated)	0.75 (≈ 2.55 µM)	0.75 (≈ 2.55 µM)	0.75 (≈ 2.55 µM)	0.75 (≈ 2.55 µM)	1.5 (≈ 5.1 µM)	174 (≈ 591 µM)	10 (≈ 34 µM)	12.5 (≈ 42.5 µM)

Continued by falling MIC [1], values first:

MIC [1] [µg/mL]	MIC [2] [µg/mL]	MIC [3] [µg/mL]	MIC [4] [µg/mL]	MIC [5] [µg/mL]	SMILES	IC50 [6] [µg/mL]	MIC [7] [µg/mL]	MIC [8] [µg/mL]
10 (≈ 31.8 µM)	12.5 (≈ 39.7 µM)	25 (≈ 79.4 µM)	25 (≈ 79.4 µM)	10 (≈ 31.8 µM)	O=c1cc(Cl)sn1-c1ccc(N2CCOCC2)c(F)c1			
6 (≈ 15.8 µM)	12.5 (≈ 32.9 µM)	12.5 (≈ 32.9 µM)	25 (≈ 65.9 µM)	12.5 (≈ 32.9 µM)	O=C1OC(Cn2sccc2=O)CN1c1ccc(N2CCOCC2)c(F)c1 (configuration not stated)			
6 (≈ 30.7 µM)	12.5 (≈ 64 µM)	12.5 (≈ 64 µM)	12.5 (≈ 64 µM)	3.25 (≈ 16.6 µM)	O=c1ccsn1-c1cccc(F)c1			
6 (≈ 24.4 µM)	12.5 (≈ 50.8 µM)	12.5 (≈ 50.8 µM)	12.5 (≈ 50.8 µM)	10 (≈ 40.6 µM)	O=c1cc(Cl)sn1-c1cccc(Cl)c1			
5 (≈ 17.9 µM)	0.1 (≈ 0.358 µM)	12.5 (≈ 44.7 µM)	25 (≈ 89.4 µM)	5 (≈ 17.9 µM)	O=c1cc(Cl)sn1-c1ccc(C(F)(F)F)cc1			
5 (≈ 22.2 µM)	0.01 (≈ 0.0443 µM)	5 (≈ 22.2 µM)	5 (≈ 22.2 µM)	0.5 (≈ 2.22 µM)	Cc1ccc(-n2sc(Cl)cc2=O)cc1			
3 (≈ 13.1 µM)	12.5 (≈ 54.4 µM)	6 (≈ 26.1 µM)	6 (≈ 26.1 µM)	3 (≈ 13.1 µM)	O=c1cc(Cl)sn1-c1ccc(F)cc1			
3 (≈ 14.2 µM)	10 (≈ 47.2 µM)	10 (≈ 47.2 µM)	10 (≈ 47.2 µM)	1.5 (≈ 7.09 µM)	O=c1ccsn1-c1ccc(Cl)cc1			
1.5 (≈ 6.21 µM)	0.01 (≈ 0.0414 µM)	1.5 (≈ 6.21 µM)	1.5 (≈ 6.21 µM)	0.25 (≈ 1.03 µM)	COc1ccc(-n2sc(Cl)cc2=O)cc1			
1.5 (≈ 7.68 µM)	12.5 (≈ 64 µM)	12.5 (≈ 64 µM)	6 (≈ 30.7 µM)	3 (≈ 15.4 µM)	O=c1ccsn1-c1ccc(F)cc1			
0.5 (≈ 2.22 µM)	25 (≈ 111 µM)	12.5 (≈ 55.4 µM)	0.5 (≈ 2.22 µM)	0.5 (≈ 2.22 µM)	O=c1cc(Cl)sn1Cc1ccccc1			
0.1 (≈ 0.406 µM)	0.6 (≈ 2.44 µM)	0.3 (≈ 1.22 µM)	0.3 (≈ 1.22 µM)	0.1 (≈ 0.406 µM)	O=c1cc(Cl)sn1-c1ccc(Cl)cc1			
